# Screening data deposited in PubChem BioAssay by The Scripps Research Institute Molecular Screening Center.
# rCAG binder: binders of r(CAG) RNA repeats, primary screen, biochemical, fluorescence; r(CAG) RNA repeat, TO-PRO-1 dye displacement fluorescence; inhibition, % at 3 µM; hit rate 1.3% among 370,000; AID 651821, 2012;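 active means inhibition above the plate cutoff, the mean of all test compounds on that plate plus 3 SD, cut at about 35% in these data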;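 further: 0% = DMSO alone and 100% = 100 µM mitoxantrone as full dye displacement; higher means more dye released from RNA so lower well fluorescence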
# HTRA1 inhibitor: HTRA1 serine protease inhibitors, primary screen, biochemical, fluorescence polarization, HTS; inhibition, % at 5.96 µM; hit rate 0.5% among 340,000; Q92743; recombinant HTRA1, FP-rhodamine activity-based probe; AID 504803, 2011; in the data active means inhibition above about 36%;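 further: 0% = enzyme with DMSO and 100% = wells lacking enzyme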
# PRMT1 FP inh: PRMT1 methyltransferase inhibitors, primary screen, biochemical, fluorescence polarization | recombinant PRMT1, activity-based probe fluorescence polarization | inhibition, % at 2.79 µM | AID 652257, 2013 | Protein arginine N-methyltransferase 1 (Homo sapiens), Q99873 | hit rate 1.3% among 370,000;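 active means inhibition above about 21% made by adding two undisclosed values, limit read from the data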
# mABHD4 FP: ABHD4 inhibitors, primary screen, biochemical, fluorescence polarization, mouse; inhibition, % at 8.92 µM; AID 720543, 2013; (Lyso)-N-acylphosphatidylethanolamine lipase (Mus musculus), Q8VD66; purified mABHD4, FP-Rh probe fluorescence polarization; hit rate 0.54% among 370,000;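 active means inhibition exceeding the mean over every tested compound plus 3 SD, cut at about 30% in these data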;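 further: 0% = plate median of compound wells and 100% = S159A mutant with DMSO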
#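 System: mouse ABHD4 enzyme, wild type / Medium: HEPES pH 7.0, NaCl, Pluronic buffer / Reagent: FP-Rh activity-based fluorescent probe / Control set: S159A mutant high control, sample median low control / Detection: fluorescence polarization with parallel and perpendicular emission, 525/598 nm / Schedule: 45 min + 60 min at 25 °C / Compound dosing: 8.92 µM, single dose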
# SIAE primary: human SIAE inhibitors, primary screen, biochemical, fluorescence polarization, FP-Rh probe, 1536-well HTS; Sialate O-acetylesterase (Homo sapiens), Q9HAT2; SIAE FP-Rh probe binding; inhibition, % at 9.66 µM; hit rate 0.69% among 370,000; AID 1053197, 2014;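 active means inhibition above a cutoff: mean of compounds within the control limits plus 3 SD of those, cut at about 17% in these data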;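 further: 0% = plate median of compound wells and 100% = probe without SIAE protein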
# Target sequence (Q9HAT2 whole entry, looked up): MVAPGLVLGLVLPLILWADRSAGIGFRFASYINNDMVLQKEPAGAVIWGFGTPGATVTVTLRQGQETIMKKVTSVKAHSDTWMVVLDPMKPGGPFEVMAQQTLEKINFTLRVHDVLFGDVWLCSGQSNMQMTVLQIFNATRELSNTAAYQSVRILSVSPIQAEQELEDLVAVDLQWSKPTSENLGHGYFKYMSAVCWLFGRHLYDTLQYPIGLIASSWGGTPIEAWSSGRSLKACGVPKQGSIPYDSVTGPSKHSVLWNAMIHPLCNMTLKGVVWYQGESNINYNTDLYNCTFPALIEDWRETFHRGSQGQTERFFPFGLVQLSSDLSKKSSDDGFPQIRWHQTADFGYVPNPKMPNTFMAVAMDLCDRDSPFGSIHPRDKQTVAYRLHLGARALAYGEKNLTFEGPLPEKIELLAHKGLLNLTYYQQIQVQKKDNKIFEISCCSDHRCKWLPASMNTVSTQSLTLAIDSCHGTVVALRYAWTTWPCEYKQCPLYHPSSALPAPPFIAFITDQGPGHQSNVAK
# HTRA1 conf: HTRA1 protease inhibitors, retest, confirmation, biochemical, fluorescence polarization; shares compounds with HTRA1 inhibitor; recombinant HTRA1, FP-rhodamine activity-based probe; inhibition, % at 5.96 µM; hit rate 66% among 1,600; AID 540248, 2011;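 active means mean inhibition over three repeats above a set limit taken from the earlier primary screen, cut at about 37% in these data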;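 further: 0% = HTRA1 with DMSO and 100% = wells lacking HTRA1; inhibitors block probe binding so polarization drops and inhibition rises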
# rCAG bind conf: small molecules binding CAG repeat RNA – biochemical, fluorescence, confirmation; shares compounds with rCAG binder; r(CAG) RNA repeat, TO-PRO-1 dye displacement fluorescence; inhibition, % at 3 µM; hit rate 70% among 4,300; AID 652065, 2013;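 active means inhibition above a per-plate cutoff, the mean inhibition of sample wells plus 3 SD, cut at about 35% in these data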;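 further: loss of TO-PRO-1 fluorescence as compound displaces dye from 1x1 AA loop RNA; 0% = DMSO only wells and 100% = 100 µM mitoxantrone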
# dCAG dye counter: displacement of TO-PRO-1 from CAG DNA duplex, counter-screen for rCAG RNA repeat binder project, biochemical, fluorescence, TO-PRO-1 dye, d(CAG) DNA oligo. shares compounds with rCAG binder. d(CAG) DNA oligo TO-PRO-1 dye displacement. inhibition, % at 3 µM. hit rate 94% among 4,300. AID 652068, 2013;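 active means inhibition above its plate's cutoff, the mean test-well inhibition plus 3 SD, cut at about 4.8% in these data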;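 further: 0% = DNA dye mix with DMSO and 100% = 100 µM mitoxantrone; hits displace the dye from DNA and so lower well fluorescence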
# PRMT1 inh conf: PRMT1 methyltransferase inhibitors, confirmation, biochemical, fluorescence polarization, triplicate; shares compounds with PRMT1 FP inh; recombinant His-PRMT1, activity-based probe fluorescence polarization; inhibition, % at 2.79 µM; hit rate 42% among 3,300;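 active means mean inhibition across replicates above the hit cutoff derived for the earlier primary screen, cut at about 22% in these data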
# mABHD4 conf: ABHD4 inhibitors, retest, confirmation, biochemical, fluorescence polarization, mouse. purified mABHD4, FP-Rh probe fluorescence polarization. hit rate 55% among 1,800. shares compounds with mABHD4 FP. AID 720658, 2013. inhibition, % at 8.92 µM;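 active means mean inhibition across replicates above the hit cutoff set in the primary screen, cut at about 30% in these data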;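 further: 0% = wild-type ABHD4 with DMSO and 100% = catalytically dead S159A mutant with DMSO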
# SIAE inh conf: human SIAE inhibitors, retest, confirmation, biochemical, fluorescence polarization, FP-Rh probe, triplicate | shares compounds with SIAE primary | hit rate 13% among 2,300 | SIAE FP-Rh activity-based probe | inhibition, % at 9.66 µM;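 active means mean inhibition of the replicates above the hit cutoff set in the primary screen, cut at about 17% in these data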;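 further: 0% = SIAE with DMSO and probe and 100% = probe without SIAE; inhibitors lower polarization as more probe stays unbound to SIAE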
# * = called active by the depositor; i = inactive; nt = not tested or not shown; + = active, no number. Most compounds without a hit are left out; they make up all but 3.3% or so of the library.
SMILES,rCAG binder,HTRA1 inhibitor,PRMT1 FP inh,mABHD4 FP,SIAE primary,HTRA1 conf,mABHD4 conf,SIAE inh conf,others
Cc1cc2cc(CNS(=O)(=O)c3ccccc3)ccc2n1C,16.1,51.3*,0.5,37.0*,17.5*,25.4,3.9,-0.4,
Cc1[nH]c2ccccc2c1CC(=O)Nc1ccc(Nc2cccnc2)c(-c2ccc(F)c(F)c2)c1,9.3,nt,2.3,26.6,16.6,nt,nt,nt,
O=C(NCc1ccco1)/C(=C\c1cccnc1)NC(=O)c1ccccc1F,nt,0.6,nt,nt,nt,nt,nt,nt,
CC(C)C[C@@H](CNCC(=O)[C@H](C)NC(=O)c1[nH]cnc1C(=O)N[C@H](CN)CC(C)C)NC(=O)c1nc[nH]c1C(=O)N[C@@H](C)C(=O)O,-1.6,2.8,5.1,5.0,4.5,nt,nt,nt,
[O-][n+]1ccc(C(O)c2ccccc2)cc1 (stereo unspecified),4.5,13.2,1.1,-3.6,5.2,nt,nt,nt,
COc1ccc(C(=O)CSc2nnc(-c3ccco3)c(-c3ccco3)n2)cc1,51.4*,36.7*,27.1*,19.3,18.9*,-3.8,nt,6.8,rCAG bind conf=49.5*;dCAG dye counter=22.3*;PRMT1 inh conf=74.4*
CC(=O)N=c1c(C#N)cc2c(=O)n3cccc(C)c3nc2n1Cc1ccco1,7.8,nt,8.5,1.7,1.4,nt,nt,nt,
CCCCN(CC)CCNC(=O)c1cn(CCOC)c(=O)c2c1c1ccccc1n2C,3.8,7.0,4.3,1.3,5.0,nt,nt,nt,
COc1ccc(CCNC(=O)COc2ccc(S(=O)(=O)NC3CCCCC3)cc2Cl)cc1,0.2,-57.4,3.9,-11.5,-2.6,nt,nt,nt,
COC(=O)[C@@]12C[C@@H](CC(=O)N3CCN(C(=O)C4CC4)CC3)C(=O)N(Cc3ccc4c(c3)OCO4)C1=CCC(C)(C)C2,2.5,nt,7.0,6.7,-1.6,nt,nt,nt,
CC1(C)CC(Nc2ccc(Nc3ccccc3)cc2)CC(C)(C)N1,2.7,41.9*,23.3*,20.6,19.8*,54.5*,nt,5.7,
COCCN=c1scc(-c2ccco2)n1/N=C/c1ccc(O)c(O)c1O,47.9*,67.9*,40.4*,60.3*,28.3*,78.0*,61.5*,-3.6,rCAG bind conf=59.9*;dCAG dye counter=29.8*
Cc1cc(C(=O)COc2cccc3cccnc23)c(C)n1C,-5.8,80.4*,20.4,74.1*,22.5*,16.3,12.2,4.8,
O=C1c2cccc3cccc(c23)C(=O)N1/N=C/c1ccc(O)cc1O,1.8,0.9,-1.0,0.7,7.4,nt,nt,nt,
C[C@@H]1COc2cccc(NCCO)c2S(=O)(=O)N1,0.5,nt,-2.7,5.3,1.4,nt,nt,nt,
O=C(N/N=C/c1cc(Br)c(O)c(Br)c1)c1cc2c(ccc3ccccc32)o1,95.5*,45.7*,10.7,11.3,57.4*,49.0*,nt,25.6*,rCAG bind conf=77.6*;dCAG dye counter=45.9*
O=C(NC1CCCCN(Cc2cccc(Cl)c2)C1=O)c1cccc(F)c1 (stereo unspecified),0.2,nt,1.0,-4.0,-4.9,nt,nt,nt,
Oc1ccc(CCNc2c3ccccc3nc3ccccc23)cc1O,14.4,62.2*,11.8,23.0,19.4*,83.8*,nt,28.7*,
C=C1N(C)c2cc([N+](=O)[O-])c(N)cc2C1(C)C,16.8,54.2*,3.2,22.9,18.0*,32.7,nt,15.0,
CC1=C(C(=O)O)N2C(=O)[C@@H](NC(=O)[C@H](N)c3ccc(O)cc3)[C@H]2SC1,1.6,0.0,7.1,5.9,2.0,nt,nt,nt,
O=C(COC(=O)c1ccccc1O)Nc1cc(S(=O)(=O)N2CCCCCC2)ccc1Cl,-0.8,0.6,-2.4,-2.9,4.4,nt,nt,nt,
Cc1cc2nc3ccc(N(C)C)cc3nc2cc1N,-7.6,66.0*,69.5*,56.8*,29.7*,59.8*,23.8,31.8*,
O=S(=O)(Nc1ccc(N=Nc2ccc(O)c3ccccc23)cc1)c1ccccc1,67.2*,44.2*,5.7,-2.5,35.9*,30.9,nt,-38.0,rCAG bind conf=65.3*;dCAG dye counter=31.8*
O=[N+]([O-])c1cccc(N/N=C/c2cccc(O)c2O)c1,26.3,59.7*,2.9,36.5*,23.3*,73.9*,34.1*,-6.1,
COc1ccc(CCN2CC(C(=O)N(C)Cc3ccc(C)o3)CCC2=O)cc1 (stereo unspecified),-6.5,-0.1,8.1,-1.2,-1.4,nt,nt,nt,
SMILES,rCAG binder,HTRA1 inhibitor,PRMT1 FP inh,mABHD4 FP,SIAE primary,HTRA1 conf,mABHD4 conf,SIAE inh conf,others
O=C(CCCN1C(=O)/C(=C/c2cccs2)SC1=S)Nc1ccccc1O,8.3,-11.6,0.3,1.0,-4.8,nt,nt,nt,
CCOC(=O)C1=C(Cc2ccc(OC)cc2)C(=O)c2ccccc2C1=O,nt,-2.1,nt,nt,nt,nt,nt,nt,
O=C(N/N=C/C1CC=CCC1)c1cc2ccccc2cc1O (stereo unspecified),32.0,39.9*,0.2,18.6,19.2*,28.3,nt,7.9,
CCCCn1c(=O)[nH]c2nc3cc(N)ccc3nc2c1=O,-257.8,42.1*,149.2*,67.5*,31.2*,37.0*,43.5*,10.3,PRMT1 inh conf=143.2*
CCCCOc1ccccc1C(=O)N(Cc1ccc(C)o1)C1CCS(=O)(=O)C1 (stereo unspecified),-6.6,-2.1,-0.5,5.4,1.6,nt,nt,nt,
CSc1nsc(/C=C/Nc2ccc(O)cc2C)c1C#N,30.9,74.2*,53.2*,59.3*,43.0*,-9.8,6.8,20.8*,
CC(C)C(=O)NCCCc1ccccc1,0.8,4.7,-0.3,-3.5,-3.0,nt,nt,nt,
O=C1NC[C@@H](CCCCN2CCN(Cc3ccccc3)C(=O)C2=O)N(CC2CCCCC2)C1=O,0.8,nt,4.1,-9.6,10.9,nt,nt,nt,
C/C(=N\NC(=O)c1cc2ccccc2cc1O)c1ccc(C)o1,43.0*,46.8*,-1.1,28.0,23.7*,22.9,nt,-1.5,rCAG bind conf=11.8;dCAG dye counter=6.5*
CN=c1scc(C)n1/N=C/c1ccc(O)c(O)c1O,21.9,39.3*,26.1*,40.5*,18.7*,60.2*,24.0,0.4,
